This is an account of results in ChEMBL document CHEMBL3751804, “Carbazole-containing sulfonamides and sulfamides: Discovery of cryptochrome modulators as antidiabetic agents” (Bioorg Med Chem Lett, 2016).

Data set [1] deals with T1, Period circadian protein homolog 2 (Homo sapiens) (UniProt O15055).
T1 sequence (whole entry): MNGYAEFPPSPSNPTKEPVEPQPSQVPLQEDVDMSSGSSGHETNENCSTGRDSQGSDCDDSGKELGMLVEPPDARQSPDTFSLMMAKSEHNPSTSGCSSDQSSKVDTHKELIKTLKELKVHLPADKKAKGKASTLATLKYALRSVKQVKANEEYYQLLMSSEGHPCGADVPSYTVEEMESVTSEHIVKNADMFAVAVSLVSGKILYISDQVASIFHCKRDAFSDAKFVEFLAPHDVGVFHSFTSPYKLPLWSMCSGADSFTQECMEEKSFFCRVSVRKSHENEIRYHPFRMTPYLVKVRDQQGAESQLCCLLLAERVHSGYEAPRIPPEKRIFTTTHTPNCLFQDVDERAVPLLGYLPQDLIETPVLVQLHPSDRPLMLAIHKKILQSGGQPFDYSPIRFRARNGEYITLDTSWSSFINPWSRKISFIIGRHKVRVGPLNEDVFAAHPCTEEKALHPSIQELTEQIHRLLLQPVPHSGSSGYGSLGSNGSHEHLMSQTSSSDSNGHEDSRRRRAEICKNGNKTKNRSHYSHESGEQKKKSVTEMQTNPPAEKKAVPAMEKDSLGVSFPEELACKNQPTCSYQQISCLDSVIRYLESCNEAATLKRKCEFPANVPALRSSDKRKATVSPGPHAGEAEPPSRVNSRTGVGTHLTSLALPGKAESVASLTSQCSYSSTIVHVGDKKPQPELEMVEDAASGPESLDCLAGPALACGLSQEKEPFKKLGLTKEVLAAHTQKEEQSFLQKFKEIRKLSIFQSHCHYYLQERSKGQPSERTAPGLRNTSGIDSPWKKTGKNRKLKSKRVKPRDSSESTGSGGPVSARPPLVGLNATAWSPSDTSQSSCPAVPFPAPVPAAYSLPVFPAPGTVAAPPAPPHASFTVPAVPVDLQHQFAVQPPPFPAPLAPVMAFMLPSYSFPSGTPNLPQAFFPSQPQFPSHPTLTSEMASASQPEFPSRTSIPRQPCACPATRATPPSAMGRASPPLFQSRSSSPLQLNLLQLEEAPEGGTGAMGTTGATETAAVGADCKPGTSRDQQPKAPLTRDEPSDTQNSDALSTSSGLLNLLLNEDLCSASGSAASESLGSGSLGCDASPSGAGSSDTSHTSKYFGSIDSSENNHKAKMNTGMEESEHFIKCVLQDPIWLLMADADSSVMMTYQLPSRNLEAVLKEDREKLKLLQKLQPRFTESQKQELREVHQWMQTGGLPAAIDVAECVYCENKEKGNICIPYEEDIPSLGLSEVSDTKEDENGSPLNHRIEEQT
Put plainly: Reduction of amplitude effect of PER2 in human U2OS cells harboring Per2-dLuc luciferase reporter gene assessed as effects on circadian rhythms. Format: cell-based. Summed up: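 Human osteosarcoma U2OS cells carrying a Per2-dLuc luciferase reporter, treated continuously; circadian luminescence rhythm amplitude followed. 8-point threefold dilution series; EC50 taken as concentration giving 50% of the compound's own maximal response (titrations without plateau give no EC50).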

The nature of data set [2]: Mean plasma residence time in po dosed ICR mouse. It counts as ADME, organism-based. Summed up:
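Male ICR mice dosed orally; plasma concentrations followed to derive mean plasma residence time (h).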

Data set [3] has as its target Voltage-gated inwardly rectifying potassium channel KCNH2 (Homo sapiens, UniProt Q12809). Put plainly: Inhibition of human ERG.
Another data set concerns Salmonella typhimurium. Put plainly: Genotoxicity in Salmonella typhimurium by Ames assay. Format: toxicity, organism-based. The following applies: salmonella enterica subsp. enterica serovar typhimurium.
In the next data set the test system is Mus musculus. Nature of the data set: Antidiabetic activity in diet-induced obese C57BL/6J mouse model assessed as reduction of glucose AUC at 100 mg/kg, qd for 7 days. Format: functional. Also noted: scale not given: the % may be the effect or the level left. Summed up: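 Diet-induced obese C57BL/6J mice (25 weeks old, high-fat diet for 19 weeks) dosed 100 mg/kg once daily for 7 days, then given an oral glucose tolerance test; glucose clearance expressed as percent reduction in glucose AUC.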

Voltage-gated inwardly rectifying potassium channel KCNH2, sequence (Q12809 whole entry): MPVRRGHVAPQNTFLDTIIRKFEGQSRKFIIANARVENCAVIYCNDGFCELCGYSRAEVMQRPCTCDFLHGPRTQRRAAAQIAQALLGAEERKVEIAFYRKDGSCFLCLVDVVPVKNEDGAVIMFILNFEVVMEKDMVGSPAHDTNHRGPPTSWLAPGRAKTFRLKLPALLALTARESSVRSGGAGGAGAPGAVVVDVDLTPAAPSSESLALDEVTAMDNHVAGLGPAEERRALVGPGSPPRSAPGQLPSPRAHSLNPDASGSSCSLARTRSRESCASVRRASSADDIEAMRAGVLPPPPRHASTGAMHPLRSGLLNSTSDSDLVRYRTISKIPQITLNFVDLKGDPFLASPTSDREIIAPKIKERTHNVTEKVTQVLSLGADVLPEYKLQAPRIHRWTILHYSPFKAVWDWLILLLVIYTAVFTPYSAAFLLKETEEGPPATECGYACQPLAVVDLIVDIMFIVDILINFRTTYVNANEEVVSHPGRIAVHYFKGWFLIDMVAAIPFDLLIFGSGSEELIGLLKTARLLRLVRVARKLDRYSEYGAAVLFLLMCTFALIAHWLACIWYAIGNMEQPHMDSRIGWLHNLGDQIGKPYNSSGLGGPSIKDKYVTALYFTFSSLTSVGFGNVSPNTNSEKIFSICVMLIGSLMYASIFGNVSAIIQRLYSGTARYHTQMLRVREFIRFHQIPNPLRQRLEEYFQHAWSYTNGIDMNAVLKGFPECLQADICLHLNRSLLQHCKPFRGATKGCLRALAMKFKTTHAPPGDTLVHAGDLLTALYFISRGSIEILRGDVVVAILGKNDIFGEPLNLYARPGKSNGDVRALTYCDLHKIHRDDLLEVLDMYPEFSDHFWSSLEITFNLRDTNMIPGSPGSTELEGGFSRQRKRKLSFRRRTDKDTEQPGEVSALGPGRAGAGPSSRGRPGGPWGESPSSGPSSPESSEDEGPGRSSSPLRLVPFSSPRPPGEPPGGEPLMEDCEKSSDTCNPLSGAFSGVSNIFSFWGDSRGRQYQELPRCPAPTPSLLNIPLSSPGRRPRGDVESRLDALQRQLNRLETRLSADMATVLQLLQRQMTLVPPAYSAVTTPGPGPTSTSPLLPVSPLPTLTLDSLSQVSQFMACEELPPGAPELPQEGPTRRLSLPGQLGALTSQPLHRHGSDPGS

For `CCCS(=O)(=O)N(Cc1ccco1)CC(O)Cn1c2ccccc2c2ccccc21` (stereo unspecified), in data set [1], the Activity result is “Dose-dependent effect”.
Same read-out and setting: under `O=S1(=O)CCN1CC(O)Cn1c2ccccc2c2ccccc21` (stereo unspecified) stands “Dose-dependent effect”.
As for `CS(=O)(=O)N(CC(O)Cn1c2ccccc2c2ccccc21)C1CCCCC1` (stereo unspecified), the Activity result in data set [1] is “Dose-dependent effect”.
On the same count and under the same terms, under `CS(=O)(=O)N(CC(O)Cn1c2ccccc2c2ccccc21)C1CCOCC1` (stereo unspecified) stands “Dose-dependent effect”; under `CC(C)N(CC(O)Cn1c2ccccc2c2ccccc21)S(C)(=O)=O` (stereo unspecified), “Dose-dependent effect”; under `O=S(=O)(c1ccccc1)N(Cc1ccco1)CC(O)Cn1c2ccccc2c2ccccc21` (stereo unspecified), “Dose-dependent effect”.
`CN(CC(O)Cn1c2ccccc2c2ccccc21)S(C)(=O)=O` (stereo unspecified): in data set [1], the Activity result was “Dose-dependent effect”. This compound showed an MRT in data set [2] of 3.01 h.
`CC(C)CN(CC(O)Cn1c2ccccc2c2ccccc21)S(C)(=O)=O` (stereo unspecified): the Activity entry in data set [1] is “Dose-dependent effect”.
Still for that read-out and setting: under `CS(=O)(=O)N(Cc1ccccc1)CC(O)Cn1c2ccccc2c2ccccc21` (stereo unspecified) stands “Dose-dependent effect”; under `CS(=O)(=O)N(CC(O)Cn1c2ccccc2c2ccccc21)C1CCCC1` (stereo unspecified), “Dose-dependent effect”.
Still for that read-out and setting: under `O=S1(=O)CCCCN1CC(O)Cn1c2ccccc2c2ccccc21` (stereo unspecified) stands “Dose-dependent effect”.
Same read-out and setting: the same measure for `CCN(CC(O)Cn1c2ccccc2c2ccccc21)S(C)(=O)=O` (stereo unspecified): “Dose-dependent effect”; for `CS(=O)(=O)N(CC(O)Cn1c2ccccc2c2ccccc21)C1CCC1` (stereo unspecified): “Dose-dependent effect”; for `O=S(=O)(C1CCCCC1)N(Cc1ccco1)CC(O)Cn1c2ccccc2c2ccccc21` (stereo unspecified): “Dose-dependent effect”.
As for `CC(C)CS(=O)(=O)N(Cc1ccco1)CC(O)Cn1c2ccccc2c2ccccc21` (stereo unspecified), in data set [1], the Activity entry was “Dose-dependent effect”.
Turning to `CS(=O)(=O)N(CC(O)Cn1c2ccccc2c2ccccc21)C1COC1` (stereo unspecified), in data set [1], the Activity entry is “Dose-dependent effect”.
On the same count and under the same terms, the same measure for `O=S(=O)(C1CCOC1)N(Cc1ccco1)CC(O)Cn1c2ccccc2c2ccccc21` (stereo unspecified): “Dose-dependent effect”; for `COCCS(=O)(=O)N(Cc1ccco1)CC(O)Cn1c2ccccc2c2ccccc21` (stereo unspecified): “Dose-dependent effect”.
Same read-out and setting: the same measure for `CN1CCN(CC(O)Cn2c3ccccc3c3ccccc32)S1(=O)=O` (stereo unspecified): “Dose-dependent effect”; for `CS(=O)(=O)N(CC(O)Cn1c2ccccc2c2ccccc21)c1ccc(F)cc1` (stereo unspecified): “Dose-dependent effect”.
Turning to `CS(=O)(=O)NCC(O)Cn1c2ccccc2c2ccccc21` (stereo unspecified), the Activity result in data set [1] is “Dose-dependent effect”. In data set [2], the MRT was 1.92 h.
As for `CS(=O)(=O)N(CC(O)Cn1c2ccccc2c2ccccc21)C1CC1` (stereo unspecified), the Activity result in data set [1] was “Dose-dependent effect”.
For `CCCN(CC(O)Cn1c2ccccc2c2ccccc21)S(C)(=O)=O` (stereo unspecified), in data set [1], the Activity result is “Dose-dependent effect”.
The same measure, in the same setting: the same measure for `O=S1(=O)NCCN1CC(O)Cn1c2ccccc2c2ccccc21` (stereo unspecified): “Dose-dependent effect”; for `O=S(=O)(Cc1ccccc1)N(Cc1ccco1)CC(O)Cn1c2ccccc2c2ccccc21` (stereo unspecified): “Dose-dependent effect”; for `COCCN(CC(O)Cn1c2ccccc2c2ccccc21)S(C)(=O)=O` (stereo unspecified): “Dose-dependent effect”.
Still for that read-out and setting: under `CS(=O)(=O)N(CC(O)Cn1c2ccccc2c2ccccc21)C1CC(F)(F)C1` (stereo unspecified) stands “Dose-dependent effect”.
As for `CS(=O)(=O)N(CC(O)Cn1c2ccccc2c2ccccc21)C1CCC(F)(F)CC1` (stereo unspecified), the Activity result in data set [1] is “Dose-dependent effect”.
The same measure, in the same setting: under `CS(=O)(=O)N(CC(O)Cn1c2ccccc2c2ccccc21)c1cccc(F)c1` (stereo unspecified) stands “Dose-dependent effect”.
The same measure, in the same setting: the same measure for `O=S(=O)(C1CC1)N(Cc1ccco1)CC(O)Cn1c2ccccc2c2ccccc21` (stereo unspecified): “Dose-dependent effect”.
Turning to `CS(=O)(=O)N(CC(O)Cn1c2ccccc2c2ccccc21)c1ccccc1` (stereo unspecified), in data set [1], the Activity entry is “Dose-dependent effect”.
On the same count and under the same terms, under `CS(=O)(=O)N(CC(O)Cn1c2ccccc2c2ccccc21)c1ccccc1F` (stereo unspecified) stands “Dose-dependent effect”; under `CC(C)S(=O)(=O)N(Cc1ccco1)CC(O)Cn1c2ccccc2c2ccccc21` (stereo unspecified), “Dose-dependent effect”.
For `O=S1(=O)CCCN1CC(O)Cn1c2ccccc2c2ccccc21` (stereo unspecified), in data set [3], the “inhibition (INH)” value is “Not Active”. Also, the values for the Activity result (in data set [1]; with Salmonella typhimurium; with Mus musculus) were “Dose-dependent effect”, “Non-toxic” and 41%, respectively. The same compound yielded a mean residence time MRT in data set [2] of 7.63 h.
For `CCS(=O)(=O)N(Cc1ccco1)CC(O)Cn1c2ccccc2c2ccccc21` (stereo unspecified), in data set [1], the Activity result was “Dose-dependent effect”.
Take `O=S1(=O)NCCCN1CC(O)Cn1c2ccccc2c2ccccc21` (stereo unspecified): the Activity result in data set [1] is “Dose-dependent effect”. Besides, the MRT in data set [2] is 5.12 h.
Turning to `CCCCS(=O)(=O)N(Cc1ccco1)CC(O)Cn1c2ccccc2c2ccccc21` (stereo unspecified), the Activity entry in data set [1] is “Dose-dependent effect”.
Same read-out and setting: the same measure for `O=S1(=O)COCCN1CC(O)Cn1c2ccccc2c2ccccc21` (stereo unspecified): “Dose-dependent effect”.
On the same count and under the same terms, under `CN1CCCN(CC(O)Cn2c3ccccc3c3ccccc32)S1(=O)=O` (stereo unspecified) stands “Dose-dependent effect”.
